ChEMBL document CHEMBL1137627, “Hit generation and exploration: imidazo[4,5-b]pyridine derivatives as inhibitors of Aurora kinases” (Bioorg Med Chem Lett, 2007)
Each block holds one compound with its values, some of them ahead of it. Active and inactive are the calls of the source. The rule behind the calls is not given here.

What was measured:
[1] = target: T1, Aurora kinase A (Homo sapiens) (UniProt O14965); experiment: Inhibition of aurora A kinase at 100 uM
T1 sequence (whole entry): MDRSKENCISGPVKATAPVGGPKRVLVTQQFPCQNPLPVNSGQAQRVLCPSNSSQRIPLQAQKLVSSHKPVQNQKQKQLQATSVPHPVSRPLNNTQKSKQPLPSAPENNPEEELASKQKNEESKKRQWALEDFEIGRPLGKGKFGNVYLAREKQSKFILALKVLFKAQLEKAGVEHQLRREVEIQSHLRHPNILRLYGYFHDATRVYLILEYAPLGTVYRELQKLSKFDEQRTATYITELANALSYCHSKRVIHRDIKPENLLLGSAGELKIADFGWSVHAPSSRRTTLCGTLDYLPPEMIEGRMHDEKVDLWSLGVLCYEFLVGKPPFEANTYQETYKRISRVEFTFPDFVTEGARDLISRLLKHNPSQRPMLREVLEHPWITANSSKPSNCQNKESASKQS
In short: (§1)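 Aurora-A kinase activity measured by Flashplate or Filterplate assay at 20 µM ATP. Samples run in triplicate and mean reported; some IC50 values are the mean of independent determinations.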

[2] = target: T1, Aurora kinase A (Homo sapiens); experiment: Inhibition of aurora A kinase at 10 uM; in short: as §1
Aurora kinase A = target: T2, Aurora kinase A (Homo sapiens, UniProt O14965); experiment: Inhibition of aurora A kinase; in short: as §1
T2 sequence (O14965 whole entry): T1 sequence (whole entry)

Aurora kinase C = target: T3, Aurora kinase C (Homo sapiens, UniProt Q9UQB9); experiment: Inhibition of recombinant aurora C kinase
T3 sequence (Q9UQB9 whole entry): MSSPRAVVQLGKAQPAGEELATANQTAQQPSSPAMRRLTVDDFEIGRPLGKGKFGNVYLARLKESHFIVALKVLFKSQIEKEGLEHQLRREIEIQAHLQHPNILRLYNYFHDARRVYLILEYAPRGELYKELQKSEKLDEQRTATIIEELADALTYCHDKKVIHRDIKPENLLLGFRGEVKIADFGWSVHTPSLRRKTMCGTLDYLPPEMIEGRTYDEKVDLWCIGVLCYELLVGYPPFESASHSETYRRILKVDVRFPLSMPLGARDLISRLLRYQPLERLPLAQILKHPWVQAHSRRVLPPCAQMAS
In short: (§2)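 Purified recombinant Aurora kinase; IC50 determined by either a Flashplate or a Filterplate assay, with ATP in the assay at 20.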

Cytochrome P450 2C9 = Cytochrome P450 2C9 (Homo sapiens, UniProt P11712); experiment: Inhibition of human CYP2C9 after 10 mins; type: ADME
Chain of Cytochrome P450 2C9 (P11712 whole entry): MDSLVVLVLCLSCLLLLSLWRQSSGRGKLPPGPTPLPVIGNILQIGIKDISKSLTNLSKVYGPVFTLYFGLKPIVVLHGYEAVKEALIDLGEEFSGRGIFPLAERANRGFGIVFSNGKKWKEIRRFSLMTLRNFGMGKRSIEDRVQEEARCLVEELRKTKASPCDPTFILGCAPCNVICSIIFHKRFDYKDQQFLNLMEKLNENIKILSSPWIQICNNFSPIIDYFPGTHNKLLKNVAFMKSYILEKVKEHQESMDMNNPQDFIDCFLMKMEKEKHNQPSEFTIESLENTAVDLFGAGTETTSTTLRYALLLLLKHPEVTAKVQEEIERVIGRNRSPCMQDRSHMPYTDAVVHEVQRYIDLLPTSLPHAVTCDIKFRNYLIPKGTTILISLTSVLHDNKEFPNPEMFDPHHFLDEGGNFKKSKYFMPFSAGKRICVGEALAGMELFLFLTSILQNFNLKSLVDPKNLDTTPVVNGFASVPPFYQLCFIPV
In short: (§3)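 Inhibition of CYP isozymes assayed in pooled human liver microsomes from 50 individuals. Microsomal protein 0.5 mg/ml, 10 min incubation. Mephenytoin served as the CYP2C19 substrate. Metabolites were detected by LC–MS–MS with positive electrospray ionisation.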

Cytochrome P450 1A2 = target: T4, Cytochrome P450 1A2 (Homo sapiens, UniProt P05177); experiment: Inhibition of human CYP1A2 after 10 mins; type: ADME; in short: as §3
T4 sequence (P05177 whole entry): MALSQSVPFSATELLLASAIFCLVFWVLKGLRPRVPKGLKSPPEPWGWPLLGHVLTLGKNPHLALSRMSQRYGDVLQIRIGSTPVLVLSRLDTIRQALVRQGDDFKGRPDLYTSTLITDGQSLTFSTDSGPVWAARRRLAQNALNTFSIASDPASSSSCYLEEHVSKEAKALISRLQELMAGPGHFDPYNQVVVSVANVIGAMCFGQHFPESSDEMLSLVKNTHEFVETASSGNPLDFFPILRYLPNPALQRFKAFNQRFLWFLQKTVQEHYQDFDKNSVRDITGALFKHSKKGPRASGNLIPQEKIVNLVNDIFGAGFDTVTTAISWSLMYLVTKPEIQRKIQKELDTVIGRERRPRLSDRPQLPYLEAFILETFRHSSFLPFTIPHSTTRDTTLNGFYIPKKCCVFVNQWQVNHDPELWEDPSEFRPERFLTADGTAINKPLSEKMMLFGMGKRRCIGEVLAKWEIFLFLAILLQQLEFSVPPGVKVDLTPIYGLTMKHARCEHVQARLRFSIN

HCT-116 = experiment: Antiproliferative activity against HCT116 cells; type: functional; details: Homo sapiens
[3] = Metabolic stability in mouse liver microsomes after 30 mins; type: ADME, Microsome; details: read-out: Stability
In short: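 Compound incubated 30 min with mouse liver microsomes. Percent of parent compound remaining was reported.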

HeLa = experiment: Antiproliferative activity against HeLa cells; type: functional; details: Homo sapiens
Cytochrome P450 2D6 = Cytochrome P450 2D6 (Homo sapiens, UniProt P10635); experiment: Inhibition of human CYP2D6 after 10 mins; type: ADME; in short: as §3
Chain of Cytochrome P450 2D6 (P10635 whole entry): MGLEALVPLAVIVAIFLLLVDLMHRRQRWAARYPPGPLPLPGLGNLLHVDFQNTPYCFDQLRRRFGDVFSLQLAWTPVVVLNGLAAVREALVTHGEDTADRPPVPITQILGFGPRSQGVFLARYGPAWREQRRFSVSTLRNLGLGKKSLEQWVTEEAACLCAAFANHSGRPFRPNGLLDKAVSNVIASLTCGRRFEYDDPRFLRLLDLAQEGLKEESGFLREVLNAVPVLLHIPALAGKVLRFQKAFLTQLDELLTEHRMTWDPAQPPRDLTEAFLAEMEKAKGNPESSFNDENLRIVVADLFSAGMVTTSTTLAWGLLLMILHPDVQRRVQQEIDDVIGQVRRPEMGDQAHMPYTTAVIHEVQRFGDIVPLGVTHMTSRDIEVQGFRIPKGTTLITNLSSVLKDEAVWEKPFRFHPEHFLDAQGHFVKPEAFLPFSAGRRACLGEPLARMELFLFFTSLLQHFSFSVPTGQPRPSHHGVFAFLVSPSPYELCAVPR

Aurora kinase B = Aurora kinase B (Homo sapiens, UniProt Q96GD4); experiment: Inhibition of recombinant aurora B kinase; in short: as §2
Chain of Aurora kinase B (Q96GD4 whole entry): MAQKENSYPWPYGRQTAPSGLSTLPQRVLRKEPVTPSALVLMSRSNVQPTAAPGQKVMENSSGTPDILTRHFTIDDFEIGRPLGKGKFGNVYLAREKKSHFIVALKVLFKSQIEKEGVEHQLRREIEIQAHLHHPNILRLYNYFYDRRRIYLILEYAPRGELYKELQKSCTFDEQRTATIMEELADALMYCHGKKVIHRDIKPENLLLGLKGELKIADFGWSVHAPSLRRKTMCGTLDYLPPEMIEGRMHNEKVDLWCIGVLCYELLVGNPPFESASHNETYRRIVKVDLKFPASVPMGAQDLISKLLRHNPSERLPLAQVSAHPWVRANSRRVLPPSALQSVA

Cytochrome P450 2C19 = Cytochrome P450 2C19 (Homo sapiens, UniProt P33261); experiment: Inhibition of human CYP2C19 after 10 mins; type: ADME; in short: as §3
Chain of Cytochrome P450 2C19 (P33261 whole entry): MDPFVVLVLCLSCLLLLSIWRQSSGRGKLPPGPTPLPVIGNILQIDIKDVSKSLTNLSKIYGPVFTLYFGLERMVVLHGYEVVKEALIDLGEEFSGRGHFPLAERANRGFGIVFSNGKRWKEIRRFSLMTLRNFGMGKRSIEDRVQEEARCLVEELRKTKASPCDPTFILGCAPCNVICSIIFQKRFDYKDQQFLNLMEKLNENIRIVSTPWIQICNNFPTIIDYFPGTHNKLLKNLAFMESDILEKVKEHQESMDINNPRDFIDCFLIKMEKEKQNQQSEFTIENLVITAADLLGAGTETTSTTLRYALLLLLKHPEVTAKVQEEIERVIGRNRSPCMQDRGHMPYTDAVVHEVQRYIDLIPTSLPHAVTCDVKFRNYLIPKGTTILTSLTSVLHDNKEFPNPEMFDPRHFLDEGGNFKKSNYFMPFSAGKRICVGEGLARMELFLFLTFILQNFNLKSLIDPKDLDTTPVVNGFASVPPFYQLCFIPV

Cytochrome P450 2A6 = target: T5, Cytochrome P450 2A6 (Homo sapiens, UniProt P11509); experiment: Inhibition of human CYP2A6 after 10 mins; type: ADME; in short: as §3
T5 sequence (P11509 whole entry): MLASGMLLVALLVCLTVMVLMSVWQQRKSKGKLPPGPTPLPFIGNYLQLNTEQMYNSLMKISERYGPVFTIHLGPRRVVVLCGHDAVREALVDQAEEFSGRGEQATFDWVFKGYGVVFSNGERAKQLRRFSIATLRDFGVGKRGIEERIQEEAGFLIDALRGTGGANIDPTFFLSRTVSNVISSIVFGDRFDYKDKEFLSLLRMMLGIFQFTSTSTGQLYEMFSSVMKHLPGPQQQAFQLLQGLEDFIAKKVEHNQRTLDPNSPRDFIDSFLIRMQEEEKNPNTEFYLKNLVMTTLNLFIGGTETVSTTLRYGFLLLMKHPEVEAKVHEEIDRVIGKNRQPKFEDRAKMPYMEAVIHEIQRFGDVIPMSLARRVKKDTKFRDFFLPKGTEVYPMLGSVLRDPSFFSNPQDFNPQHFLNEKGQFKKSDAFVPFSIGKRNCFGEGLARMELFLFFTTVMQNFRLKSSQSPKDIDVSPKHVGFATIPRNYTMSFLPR

- IC50 (Aurora kinase A): 20 µM
Compound: COc1ccc(-c2cnc3nc(-c4ccc(N(C)C)cc4)[nH]c3c2)cc1

- inhibition [2]: 28%
Compound: CN(C)c1ccc(-c2nc3cc(-c4cccnc4)cnc3[nH]2)cc1

- IC50 (Aurora kinase A): 7 µM
Compound: Cc1ccnc2nc(-c3ccc(N(C)C)cc3)[nH]c12

- IC50 (Aurora kinase A): 9 µM
Compound: CC(=O)c1cccc(-c2cnc3[nH]c(-c4ccc(N(C)C)cc4)nc3c2)c1

- IC50 (Aurora kinase A): 18 µM
Compound: CN(C)c1ccc(-c2nc3ncc(-c4cccc(O)c4)cc3[nH]2)cc1

- inhibition [2]: 34%
Compound: CN(C)c1ccc(-c2nc3cc(-c4cccs4)cnc3[nH]2)cc1

- IC50 (Aurora kinase A): 2.4 µM
Compound: CN(C)c1ccc(-c2nc3c(Cl)ccnc3[nH]2)cc1

- IC50 (Aurora kinase A): 0.57 µM
Compound: CN(C)c1ccc(-c2nc3cc(Cl)cnc3[nH]2)cc1

- IC50 (Aurora kinase A): 4.3 µM
Compound: CN(C)c1ccc(-c2nc3cccnc3[nH]2)cc1

- IC50 (Aurora kinase A): 6.9 µM
Compound: Cc1cnc2[nH]c(-c3ccc(N(C)C)cc3)nc2c1

- inhibition [2]: 31%
Compound: CN(C)c1ccc(-c2nc3cc(-c4cccc(O)c4)cnc3[nH]2)cc1

- IC50 (Aurora kinase A): 10 µM
Compound: CN(C)c1cccc(-c2nc3cccnc3[nH]2)c1

- inhibition [1]: 8%
Compound: CN(C)c1ccc(-c2nc3ccccc3[nH]2)cc1

- IC50 (Aurora kinase A): 0.74 µM
Compound: CN(C)c1ccc(-c2nc3cc(C(F)(F)F)cnc3[nH]2)cc1

- inhibition [1]: 33%
Compound: CN(C)c1ccc(-c2nc3cc(-c4ccc5c(c4)OCO5)cnc3[nH]2)cc1

Second part, the compound before the results:

Compound: CCn1c(-c2ccc(N(C)C)cc2)nc2cccnc21
- inhibition [1]: 26%

Compound: CN(C)c1ccccc1-c1nc2cccnc2[nH]1
- inhibition [2]: 20%

Compound: COc1ccc(-c2nc3ncccc3[nH]2)cc1
- IC50 (Aurora kinase A): 6.6 µM

Compound: c1cnc2nc(-c3ccc(C4CCCCN4)cc3)[nH]c2c1 (stereo not given)
- IC50 (Aurora kinase A): 4.4 µM

Compound: CN(C)c1ccc(-c2nc3ncc(Br)cc3[nH]2)cc1
- IC50 (Aurora kinase A): 0.49 µM

Compound: COc1ccccc1-c1nc2ccc[nH]c-2n1
- IC50 (Aurora kinase A): 29 µM

Compound: COc1cc2ncnc(N3CCN(c4ncccn4)CC3)c2cc1OC
- Activity [1]: inactive

Compound: COc1cc2ncnc(N3CCN(CCn4ccnc4)CC3)c2cc1OC
- Activity [1]: inactive

Compound: COc1cc2ncnc(N3CCN(Cc4cccc5ccccc45)CC3)c2cc1OC
- IC50 (Aurora kinase A): 9.6 µM

Compound: COc1cc2ncnc(N3CCN(CCOc4ccccc4)CC3)c2cc1OC
- IC50 (Aurora kinase A): 35 µM

Compound: COc1cccc(-c2nc3ncccc3[nH]2)c1
- IC50 (Aurora kinase A): 16 µM

Compound: CN(C)c1ccc(-c2nc3c(N4CCN(CC(=O)Nc5nccs5)CC4)c(Cl)cnc3[nH]2)cc1
- IC50 (Aurora kinase C): 0.227 µM
- IC50 (Cytochrome P450 2C9): 10 µM
- IC50 (Cytochrome P450 1A2): > 10 µM
- GI50 (HCT-116): 0.35 µM
- remaining at 0.5 h [3]: 75%
- GI50 (HeLa): 0.2 µM
- IC50 (Cytochrome P450 2D6): > 10 µM
- IC50 (Aurora kinase B): 0.198 µM
- IC50 (Cytochrome P450 2C19): > 10 µM
- IC50 (Cytochrome P450 2A6): > 10 µM

Compound: N#Cc1ccc(-c2nc3cccnc3[nH]2)cc1
- inhibition [2]: 38%

Compound: CN(C)c1ccc(-c2nc3c(N4CCN(CC(=O)Nc5nccs5)CC4)ccnc3[nH]2)cc1
- IC50 (Aurora kinase A): 0.87 µM

Compound: COc1cc2ncnc(N3CCN(CC(=O)N(C)c4ccccc4)CC3)c2cc1OC
- IC50 (Aurora kinase A): 16.5 µM

Compound: COc1cc2ncnc(N3CCN(CC(=O)Nc4nccs4)CC3)c2cc1OC
- IC50 (Aurora kinase A): 5.9 µM

Compound: COc1cc2ncnc(N3CCN(CCc4ccccc4)CC3)c2cc1OC
- IC50 (Aurora kinase A): 76 µM

Compound: COc1cc2ncnc(N3CCN(CC(=O)OC(C)(C)C)CC3)c2cc1OC
- Activity [1]: inactive

Compound: COc1cc2ncnc(N3CCN(C(C)c4ccccc4)CC3)c2cc1OC (stereo not given)
- IC50 (Aurora kinase A): 25 µM

Compound: COc1cc2ncnc(N3CCN(c4cnccn4)CC3)c2cc1OC
- Activity [1]: inactive

Compound: COc1cc2ncnc(N3CCN(Cc4ccc(F)cc4)CC3)c2cc1OC
- IC50 (Aurora kinase A): 40 µM

Compound: CN(C)c1ccc(-c2nc3ncc(Cl)c(Cl)c3[nH]2)cc1
- IC50 (Aurora kinase A): 0.25 µM

Compound: COc1cc2ncnc(N3CCN(CC(=O)N4CCCC4)CC3)c2cc1OC
- IC50 (Aurora kinase A): 98 µM

Compound: CN(C)c1ccc(-c2nc3cc[nH]cc-3n2)cc1
- inhibition [2]: 35%
- IC50 (Aurora kinase A): 12.5 µM

Compound: c1cnc2nc(-c3ccc(N4CCCC4)cc3)[nH]c2c1
- IC50 (Aurora kinase A): 4.6 µM
